# Test results taken from ChEMBL document CHEMBL4373640, “Synthesis and antitumor activity of aza-brazilan derivatives containing imidazolium salt pharmacophores” (Medchemcomm, 2019).
# pIC50: −log10 of the molar value.
# Tested on: A549
# Assay: Cytotoxicity against human A549 cells assessed as reduction in cell viability after 48 hrs by MTS assay
# Format: functional, cell-based
# Conditions: A549, 48 h
# In short: (§1)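 Cells (5 × 10^3 per well) were plated 12 h before treatment, then exposed continuously to compound for 48 h. MTS was added, with 1–4 h incubation at 37 °C and OD read at 490 nm. IC50 is the concentration cutting OD by 50% versus untreated cells, taken from dose–response curves. Values are the mean of three independent determinations.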
row,Compound,pIC50
1,COc1cccc2c1N(CCCn1c(C)[n+](CC(=O)c3ccc4ccccc4c3)c3ccccc31)C[C@@H]1Cc3ccccc3[C@H]21,5.27
2,COc1cc2c(cc1OC)[C@@H]1c3cccc(OC)c3N(CCCn3c(C)[n+](CC(=O)c4ccc5ccccc5c4)c4ccccc43)C[C@@H]1C2,5.08
3,COc1cccc2c1N(CCCn1cnc3cc(C)c(C)cc31)C[C@@H]1Cc3ccc(Br)cc3[C@H]21,< 4.70
4,COc1cccc2c1N(CCCn1c(C)[n+](Cc3ccc4ccccc4c3)c3ccccc31)C[C@@H]1Cc3ccc(Br)cc3[C@H]21,5.72
5,COc1cc2c(cc1OC)[C@@H]1c3cccc(OC)c3N(C(=O)CCn3c(C)[n+](CC(=O)c4ccc5ccccc5c4)c4ccccc43)C[C@@H]1C2,5.03
6,COc1cc2c(cc1OC)[C@@H]1c3cccc(OC)c3N(CCCn3c(C)nc4ccccc43)C[C@@H]1C2,< 4.70
7,COc1cccc2c1N(CCCn1c(C)[n+](Cc3ccc(C)cc3)c3ccccc31)C[C@@H]1Cc3ccc(Br)cc3[C@H]21,5.85
8,COc1cccc2c1N(C(=O)CCn1c(C)nc3ccccc31)C[C@@H]1Cc3ccc(Br)cc3[C@H]21,< 4.70
9,COc1ccc(C(=O)C[n+]2c(C)n(CCC(=O)N3C[C@@H]4Cc5cc(OC)c(OC)cc5[C@@H]4c4cccc(OC)c43)c3ccccc32)cc1,< 4.70
10,COc1cccc2c1N(CCCn1c[n+](CC(=O)c3ccc4ccccc4c3)c3cc(C)c(C)cc31)C[C@@H]1Cc3ccc(Br)cc3[C@H]21,5.46
11,COc1cccc2c1N(CCCn1c(C)[n+](Cc3ccc(C)cc3)c3ccccc31)C[C@@H]1Cc3ccccc3[C@H]21,5.37
12,COc1cccc2c1N(C(=O)CCn1c[n+](Cc3ccc4ccccc4c3)c3cc(C)c(C)cc31)C[C@@H]1Cc3ccccc3[C@H]21,5.59
13,COc1cccc2c1N(CCCn1c[n+](CC(=O)c3ccc4ccccc4c3)c3cc(C)c(C)cc31)C[C@@H]1Cc3ccccc3[C@H]21,5.83
14,COc1cc2c(cc1OC)[C@@H]1c3cccc(OC)c3N(CCCn3c[n+](Cc4ccc(C)cc4)c4cc(C)c(C)cc43)C[C@@H]1C2,5.32
15,COc1cccc2c1N(C(=O)CCn1c[n+](CC(=O)c3ccc4ccccc4c3)c3cc(C)c(C)cc31)C[C@@H]1Cc3ccc(Br)cc3[C@H]21,5.95
16,COc1cccc2c1N(C(=O)CCn1c(C)nc3ccccc31)C[C@@H]1Cc3ccccc3[C@H]21,< 4.70
17,COc1cc2c(cc1OC)[C@@H]1c3cccc(OC)c3N(CCCn3c(C)[n+](Cc4ccc(C)cc4)c4ccccc43)C[C@@H]1C2,4.84
18,COc1cccc2c1N(CCCn1cnc3cc(C)c(C)cc31)C[C@@H]1Cc3ccccc3[C@H]21,< 4.70
19,COc1ccc(C(=O)C[n+]2cn(CCCN3C[C@@H]4Cc5ccccc5[C@@H]4c4cccc(OC)c43)c3cc(C)c(C)cc32)cc1,5.85
20,COc1cccc2c1N(CCCn1c(C)[n+](CC(=O)c3ccc4ccccc4c3)c3ccccc31)C[C@@H]1Cc3ccc(Br)cc3[C@H]21,5.79
21,COc1ccc(C(=O)C[n+]2cn(CCC(=O)N3C[C@@H]4Cc5ccccc5[C@@H]4c4cccc(OC)c43)c3cc(C)c(C)cc32)cc1,5.12

# Tested on: SW480
# Assay: Cytotoxicity against human SW480 cells assessed as reduction in cell viability after 48 hrs by MTS assay
# Format: functional, cell-based
# Conditions: SW480, 48 h
# In short: as §1
row,Compound,pIC50
1,COc1cccc2c1N(CCCn1c(C)[n+](CC(=O)c3ccc4ccccc4c3)c3ccccc31)C[C@@H]1Cc3ccccc3[C@H]21,5.74
2,COc1cc2c(cc1OC)[C@@H]1c3cccc(OC)c3N(CCCn3c(C)[n+](CC(=O)c4ccc5ccccc5c4)c4ccccc43)C[C@@H]1C2,5.69
3,COc1cccc2c1N(CCCn1cnc3cc(C)c(C)cc31)C[C@@H]1Cc3ccc(Br)cc3[C@H]21,< 4.70
4,COc1cccc2c1N(CCCn1c(C)[n+](Cc3ccc4ccccc4c3)c3ccccc31)C[C@@H]1Cc3ccc(Br)cc3[C@H]21,5.89
5,COc1cc2c(cc1OC)[C@@H]1c3cccc(OC)c3N(C(=O)CCn3c(C)[n+](CC(=O)c4ccc5ccccc5c4)c4ccccc43)C[C@@H]1C2,5.42
6,COc1cc2c(cc1OC)[C@@H]1c3cccc(OC)c3N(CCCn3c(C)nc4ccccc43)C[C@@H]1C2,< 4.70
7,COc1cccc2c1N(CCCn1c(C)[n+](Cc3ccc(C)cc3)c3ccccc31)C[C@@H]1Cc3ccc(Br)cc3[C@H]21,5.79
8,COc1cccc2c1N(C(=O)CCn1c(C)nc3ccccc31)C[C@@H]1Cc3ccc(Br)cc3[C@H]21,< 4.70
9,COc1ccc(C(=O)C[n+]2c(C)n(CCC(=O)N3C[C@@H]4Cc5cc(OC)c(OC)cc5[C@@H]4c4cccc(OC)c43)c3ccccc32)cc1,4.81
10,COc1cccc2c1N(CCCn1c[n+](CC(=O)c3ccc4ccccc4c3)c3cc(C)c(C)cc31)C[C@@H]1Cc3ccc(Br)cc3[C@H]21,5.37
11,COc1cccc2c1N(CCCn1c(C)[n+](Cc3ccc(C)cc3)c3ccccc31)C[C@@H]1Cc3ccccc3[C@H]21,5.78
12,COc1cccc2c1N(C(=O)CCn1c[n+](Cc3ccc4ccccc4c3)c3cc(C)c(C)cc31)C[C@@H]1Cc3ccccc3[C@H]21,6.01
13,COc1cccc2c1N(CCCn1c[n+](CC(=O)c3ccc4ccccc4c3)c3cc(C)c(C)cc31)C[C@@H]1Cc3ccccc3[C@H]21,5.84
14,COc1cc2c(cc1OC)[C@@H]1c3cccc(OC)c3N(CCCn3c[n+](Cc4ccc(C)cc4)c4cc(C)c(C)cc43)C[C@@H]1C2,5.70
15,COc1cccc2c1N(C(=O)CCn1c[n+](CC(=O)c3ccc4ccccc4c3)c3cc(C)c(C)cc31)C[C@@H]1Cc3ccc(Br)cc3[C@H]21,5.74
16,COc1cccc2c1N(C(=O)CCn1c(C)nc3ccccc31)C[C@@H]1Cc3ccccc3[C@H]21,< 4.70
17,COc1cc2c(cc1OC)[C@@H]1c3cccc(OC)c3N(CCCn3c(C)[n+](Cc4ccc(C)cc4)c4ccccc43)C[C@@H]1C2,5.45
18,COc1cccc2c1N(CCCn1cnc3cc(C)c(C)cc31)C[C@@H]1Cc3ccccc3[C@H]21,< 4.70
19,COc1ccc(C(=O)C[n+]2cn(CCCN3C[C@@H]4Cc5ccccc5[C@@H]4c4cccc(OC)c43)c3cc(C)c(C)cc32)cc1,5.76
20,COc1cccc2c1N(CCCn1c(C)[n+](CC(=O)c3ccc4ccccc4c3)c3ccccc31)C[C@@H]1Cc3ccc(Br)cc3[C@H]21,5.90
21,COc1ccc(C(=O)C[n+]2cn(CCC(=O)N3C[C@@H]4Cc5ccccc5[C@@H]4c4cccc(OC)c43)c3cc(C)c(C)cc32)cc1,6.10

# Tested on: MCF7
# Assay: Cytotoxicity against human MCF7 cells assessed as reduction in cell viability after 48 hrs by MTS assay
# Format: functional, cell-based
# Conditions: MCF7, 48 h
# In short: as §1
row,Compound,pIC50
1,COc1cccc2c1N(CCCn1c(C)[n+](CC(=O)c3ccc4ccccc4c3)c3ccccc31)C[C@@H]1Cc3ccccc3[C@H]21,5.87
2,COc1cc2c(cc1OC)[C@@H]1c3cccc(OC)c3N(CCCn3c(C)[n+](CC(=O)c4ccc5ccccc5c4)c4ccccc43)C[C@@H]1C2,5.67
3,COc1cccc2c1N(CCCn1cnc3cc(C)c(C)cc31)C[C@@H]1Cc3ccc(Br)cc3[C@H]21,< 4.70
4,COc1cccc2c1N(CCCn1c(C)[n+](Cc3ccc4ccccc4c3)c3ccccc31)C[C@@H]1Cc3ccc(Br)cc3[C@H]21,6.04
5,COc1cc2c(cc1OC)[C@@H]1c3cccc(OC)c3N(C(=O)CCn3c(C)[n+](CC(=O)c4ccc5ccccc5c4)c4ccccc43)C[C@@H]1C2,5.33
6,COc1cc2c(cc1OC)[C@@H]1c3cccc(OC)c3N(CCCn3c(C)nc4ccccc43)C[C@@H]1C2,< 4.70
7,COc1cccc2c1N(CCCn1c(C)[n+](Cc3ccc(C)cc3)c3ccccc31)C[C@@H]1Cc3ccc(Br)cc3[C@H]21,5.97
8,COc1cccc2c1N(C(=O)CCn1c(C)nc3ccccc31)C[C@@H]1Cc3ccc(Br)cc3[C@H]21,< 4.70
9,COc1ccc(C(=O)C[n+]2c(C)n(CCC(=O)N3C[C@@H]4Cc5cc(OC)c(OC)cc5[C@@H]4c4cccc(OC)c43)c3ccccc32)cc1,< 4.70
10,COc1cccc2c1N(CCCn1c[n+](CC(=O)c3ccc4ccccc4c3)c3cc(C)c(C)cc31)C[C@@H]1Cc3ccc(Br)cc3[C@H]21,5.80
11,COc1cccc2c1N(CCCn1c(C)[n+](Cc3ccc(C)cc3)c3ccccc31)C[C@@H]1Cc3ccccc3[C@H]21,5.83
12,COc1cccc2c1N(C(=O)CCn1c[n+](Cc3ccc4ccccc4c3)c3cc(C)c(C)cc31)C[C@@H]1Cc3ccccc3[C@H]21,6.03
13,COc1cccc2c1N(CCCn1c[n+](CC(=O)c3ccc4ccccc4c3)c3cc(C)c(C)cc31)C[C@@H]1Cc3ccccc3[C@H]21,6.04
14,COc1cc2c(cc1OC)[C@@H]1c3cccc(OC)c3N(CCCn3c[n+](Cc4ccc(C)cc4)c4cc(C)c(C)cc43)C[C@@H]1C2,5.70
15,COc1cccc2c1N(C(=O)CCn1c[n+](CC(=O)c3ccc4ccccc4c3)c3cc(C)c(C)cc31)C[C@@H]1Cc3ccc(Br)cc3[C@H]21,5.91
16,COc1cccc2c1N(C(=O)CCn1c(C)nc3ccccc31)C[C@@H]1Cc3ccccc3[C@H]21,< 4.70
17,COc1cc2c(cc1OC)[C@@H]1c3cccc(OC)c3N(CCCn3c(C)[n+](Cc4ccc(C)cc4)c4ccccc43)C[C@@H]1C2,5.26
18,COc1cccc2c1N(CCCn1cnc3cc(C)c(C)cc31)C[C@@H]1Cc3ccccc3[C@H]21,< 4.70
19,COc1ccc(C(=O)C[n+]2cn(CCCN3C[C@@H]4Cc5ccccc5[C@@H]4c4cccc(OC)c43)c3cc(C)c(C)cc32)cc1,5.90
20,COc1cccc2c1N(CCCn1c(C)[n+](CC(=O)c3ccc4ccccc4c3)c3ccccc31)C[C@@H]1Cc3ccc(Br)cc3[C@H]21,6.02
21,COc1ccc(C(=O)C[n+]2cn(CCC(=O)N3C[C@@H]4Cc5ccccc5[C@@H]4c4cccc(OC)c43)c3cc(C)c(C)cc32)cc1,5.60

# Tested on: not listed separately
# Assay: Cytotoxicity against human SMMC-7221 cells assessed as reduction in cell viability after 48 hrs by MTS assay
# Format: functional, cell-based
# Conditions: SMMC-7221, 48 h
# In short: as §1
row,Compound,pIC50
1,COc1cccc2c1N(CCCn1c(C)[n+](CC(=O)c3ccc4ccccc4c3)c3ccccc31)C[C@@H]1Cc3ccccc3[C@H]21,5.70
2,COc1cc2c(cc1OC)[C@@H]1c3cccc(OC)c3N(CCCn3c(C)[n+](CC(=O)c4ccc5ccccc5c4)c4ccccc43)C[C@@H]1C2,5.26
3,COc1cccc2c1N(CCCn1cnc3cc(C)c(C)cc31)C[C@@H]1Cc3ccc(Br)cc3[C@H]21,< 4.70
4,COc1cccc2c1N(CCCn1c(C)[n+](Cc3ccc4ccccc4c3)c3ccccc31)C[C@@H]1Cc3ccc(Br)cc3[C@H]21,5.97
5,COc1cc2c(cc1OC)[C@@H]1c3cccc(OC)c3N(C(=O)CCn3c(C)[n+](CC(=O)c4ccc5ccccc5c4)c4ccccc43)C[C@@H]1C2,5.19
6,COc1cc2c(cc1OC)[C@@H]1c3cccc(OC)c3N(CCCn3c(C)nc4ccccc43)C[C@@H]1C2,< 4.70
7,COc1cccc2c1N(CCCn1c(C)[n+](Cc3ccc(C)cc3)c3ccccc31)C[C@@H]1Cc3ccc(Br)cc3[C@H]21,6.01
8,COc1cccc2c1N(C(=O)CCn1c(C)nc3ccccc31)C[C@@H]1Cc3ccc(Br)cc3[C@H]21,< 4.70
9,COc1ccc(C(=O)C[n+]2c(C)n(CCC(=O)N3C[C@@H]4Cc5cc(OC)c(OC)cc5[C@@H]4c4cccc(OC)c43)c3ccccc32)cc1,< 4.70
10,COc1cccc2c1N(CCCn1c[n+](CC(=O)c3ccc4ccccc4c3)c3cc(C)c(C)cc31)C[C@@H]1Cc3ccc(Br)cc3[C@H]21,5.87
11,COc1cccc2c1N(CCCn1c(C)[n+](Cc3ccc(C)cc3)c3ccccc31)C[C@@H]1Cc3ccccc3[C@H]21,5.74
12,COc1cccc2c1N(C(=O)CCn1c[n+](Cc3ccc4ccccc4c3)c3cc(C)c(C)cc31)C[C@@H]1Cc3ccccc3[C@H]21,5.99
13,COc1cccc2c1N(CCCn1c[n+](CC(=O)c3ccc4ccccc4c3)c3cc(C)c(C)cc31)C[C@@H]1Cc3ccccc3[C@H]21,5.96
14,COc1cc2c(cc1OC)[C@@H]1c3cccc(OC)c3N(CCCn3c[n+](Cc4ccc(C)cc4)c4cc(C)c(C)cc43)C[C@@H]1C2,5.77
15,COc1cccc2c1N(C(=O)CCn1c[n+](CC(=O)c3ccc4ccccc4c3)c3cc(C)c(C)cc31)C[C@@H]1Cc3ccc(Br)cc3[C@H]21,6.00
16,COc1cccc2c1N(C(=O)CCn1c(C)nc3ccccc31)C[C@@H]1Cc3ccccc3[C@H]21,< 4.70
17,COc1cc2c(cc1OC)[C@@H]1c3cccc(OC)c3N(CCCn3c(C)[n+](Cc4ccc(C)cc4)c4ccccc43)C[C@@H]1C2,5.19
18,COc1cccc2c1N(CCCn1cnc3cc(C)c(C)cc31)C[C@@H]1Cc3ccccc3[C@H]21,< 4.70
19,COc1ccc(C(=O)C[n+]2cn(CCCN3C[C@@H]4Cc5ccccc5[C@@H]4c4cccc(OC)c43)c3cc(C)c(C)cc32)cc1,5.85
20,COc1cccc2c1N(CCCn1c(C)[n+](CC(=O)c3ccc4ccccc4c3)c3ccccc31)C[C@@H]1Cc3ccc(Br)cc3[C@H]21,5.95
21,COc1ccc(C(=O)C[n+]2cn(CCC(=O)N3C[C@@H]4Cc5ccccc5[C@@H]4c4cccc(OC)c43)c3cc(C)c(C)cc32)cc1,5.50
